Experimental data from ChEMBL document CHEMBL5678799 (Biochem J, 2009).

Assays:
[1] = system: RAC-alpha serine/threonine-protein kinase (Homo sapiens), P31749 [S473D]; assay: Inhibition of recombinant human His6-tagged AKT1 S473D mutant (118 to 480 residues) expressed in baculovirus infected Sf21 cells assessed as remaining activity at 1 uM using crosstide peptide as substrate incubated for 30 mins in presence of [gamma-33P]ATP by filter binding method relative to control
Procedure, shortened: (§1)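 Radiometric panel assay run robotically at 21 °C for 30 min, linear in time and enzyme. […] Activity is expressed as percentage of the compound-omitted control, averaged from triplicates ± S.D.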

[2] = biological target: Casein kinase II subunit alpha (Homo sapiens) (UniProt P68400); assay: Inhibition of recombinant human N-terminal His6-tagged CK2alpha1 (2 to 391 residues) expressed in Escherichia coli assessed as remaining activity at 1 uM using RRRDDDSDDD as substrate incubated for 30 mins in presence of [gamma-33P]ATP by filter binding method relative to control; procedure, shortened: as §1
[3] = biological target: Homeodomain-interacting protein kinase 2 (Homo sapiens) (UniProt Q9H2X6); assay: Inhibition of recombinant human N-terminal GST-tagged HIPK2 (165 to 564 residues) expressed in Escherichia coli assessed as remaining activity at 1 uM using MBP as substrate incubated for 30 mins in presence of [gamma-33P]ATP by filter binding method relative to control
Procedure, shortened: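 Radiometric kinase panel run robotically at room temperature (21 °C) for 30 min, linear in time and enzyme. […] Activity is expressed as percent of control without compound, from triplicate determinations ± S.D.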

[4] = biological target: Ribosomal protein S6 kinase alpha-5 (Homo sapiens) (UniProt O75582); assay: Inhibition of recombinant human His6-tagged MSK1 (2 to 802 residues) expressed in baculovirus infected Sf21 cells assessed as remaining activity at 1 uM using GRPRTSSFAEGKK as substrate incubated for 30 mins in presence of [gamma-33P]ATP by filter binding method relative to control
Procedure, shortened: (§2)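 Robotic radiometric panel assay, 30 min at room temperature (21 °C), with 10 mM magnesium acetate. […] Compound at 1 or 10 µM. Residual activity expressed relative to compound-free control; triplicate average ± S.D.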

[5] = biological target: Mitogen-activated protein kinase 14 (Homo sapiens) (UniProt Q16539); assay: Inhibition of recombinant human N-terminal GST-tagged P38alpha (1 to 360 residues) expressed in Escherichia coli assessed as remaining activity at 1 uM using MBP as substrate incubated for 30 mins in presence of [gamma-33P]ATP by filter binding method relative to control
Procedure, shortened: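 Incubation was 30 min at room temperature (21 °C) under conditions linear with time and enzyme amount. Activity is reported as percent of control lacking compound, triplicate mean ± S.D.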

[6] = biological target: Serine/threonine-protein kinase Nek6 (Homo sapiens) (UniProt Q9HC98); assay: Inhibition of recombinant human His6-tagged NEK6 (8 to 313 residues) expressed in baculovirus infected Sf21 cells assessed as remaining activity at 1 uM using FLAKSFGSPNRAYKK as substrate incubated for 30 mins in presence of [gamma-33P]ATP by filter binding method relative to control
Procedure, shortened: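 Run robotically for 30 min at 21 °C under linear conditions. Compound at 1 or 10 µM. Percentage activity remaining versus control without compound, triplicate mean ± S.D.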

[7] = biological target: Serine/threonine-protein kinase PAK 5 (Homo sapiens) (UniProt Q9P286); assay: Inhibition of recombinant human N-terminal GST-tagged PAK5 (2 to 719 residues) expressed in Escherichia coli assessed as remaining activity at 1 uM using RRRLSFAEPG as substrate incubated for 30 mins in presence of [gamma-33P]ATP by filter binding method relative to control
Procedure, shortened: (§3)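 Panel assays were run for 30 min at 21 °C, within the linear range for time and enzyme. […] Results are percent activity remaining relative to compound-free control, averaged from triplicate ± S.D.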

[8] = biological target: Serine/threonine-protein kinase PAK 6 (Homo sapiens) (UniProt Q9NQU5); assay: Inhibition of recombinant human N-terminal GST-tagged PAK6 (2 to 681 residues) expressed in Escherichia coli assessed as remaining activity at 1 uM using RRRLSFAEPG as substrate incubated for 30 mins in presence of [gamma-33P]ATP by filter binding method relative to control; procedure, shortened: as §3
[9] = biological target: Serine/threonine-protein kinase Chk1 (Homo sapiens) (UniProt O14757); assay: Inhibition of recombinant human N-terminal GST-tagged CHK1 (1 to 476 residues) expressed in baculovirus infected Sf21 cells assessed as remaining activity at 10 uM using CHKtide as substrate incubated for 30 mins in presence of [gamma-33P]ATP by filter binding method relative to control; procedure, shortened: as §2
[10] = biological target: Insulin receptor-related protein (Homo sapiens) (UniProt P14616); assay: Inhibition of recombinant human N-terminal His6-tagged IRR (944 to 1236 residues) expressed in baculovirus infected Sf21 cells assessed as remaining activity at 10 uM using MBP as substrate incubated for 30 mins in presence of [gamma-33P]ATP by filter binding method relative to control
[11] = biological target: Mitogen-activated protein kinase 13 (Homo sapiens) (UniProt O15264); assay: Inhibition of recombinant human GST-tagged P38delta (1 to 365 residues) expressed in Escherichia coli assessed as remaining activity at 10 uM using MBP as substrate incubated for 30 mins in presence of [gamma-33P]ATP by filter binding method relative to control
Procedure, shortened: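 Kinase panel run robotically at 21 °C for 30 min, linear in time and enzyme. […] Compound tested at 1 or 10 µM. Activity given as percentage of incubations without compound, mean of triplicates ± S.D.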

[12] = biological target: Phosphatidylinositol 4-phosphate 3-kinase C2 domain-containing subunit beta (Homo sapiens) (UniProt O00750); assay: Inhibition of PI3KC2beta (unknown origin) assessed as remaining activity at 1 uM using phosphatidylinositol as substrate incubated for 30 mins in presence of ATP relative to control
Procedure, shortened: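 PI3KC2β assayed with 20 μM phosphatidylinositol, 0.2 mM ATP, 2 mM MgCl2, in Tris/HCl pH 7.5 with CHAPS, 30 min at room temperature. Stopped with EDTA, product detected by time-resolved FRET competition with PtdIns3P–biotin and SGK PX domain. Activity as % of no-compound control, triplicate.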

[13] = system: MEF; assay: Growth inhibition of mLST8 knockout MEF cells assessed reduction in cell viability at 3 uM incubated for 1 to 3 days by crystal violet staining based assay; assay type: toxicity; conditions: mouse, time 1-3 day
Procedure, shortened: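 MEFs seeded at 20000 cells per 1.91 cm2 well, grown overnight in 10% foetal bovine serum, then cultured 1, 2 or 3 days with 3 μM inhibitor, 100 nM rapamycin or DMSO. Medium changed every 24 h with freshly dissolved inhibitors. Cells fixed in 4% paraformaldehyde, stained with 0.1% Crystal Violet, dye extracted in 10% acetic acid, A590 read. Quadruplicate wells, expressed as % of DMSO control.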

[14] = biological target: mTORC1 (Homo sapiens) (UniProt P42345+Q8N122+Q9BVC4); conditions: HEK293, dose 100-300 nM, time 30.0 min
[15] = biological target: mTORC2 (Homo sapiens) (UniProt P42345+Q6R327+Q9BVC4+Q9BPZ7); conditions: HEK293, dose 30-1000 nM, time 30.0 min

Mitogen-activated protein kinase 14 (Homo sapiens), sequence (Q16539 whole entry, the tested form may be a part): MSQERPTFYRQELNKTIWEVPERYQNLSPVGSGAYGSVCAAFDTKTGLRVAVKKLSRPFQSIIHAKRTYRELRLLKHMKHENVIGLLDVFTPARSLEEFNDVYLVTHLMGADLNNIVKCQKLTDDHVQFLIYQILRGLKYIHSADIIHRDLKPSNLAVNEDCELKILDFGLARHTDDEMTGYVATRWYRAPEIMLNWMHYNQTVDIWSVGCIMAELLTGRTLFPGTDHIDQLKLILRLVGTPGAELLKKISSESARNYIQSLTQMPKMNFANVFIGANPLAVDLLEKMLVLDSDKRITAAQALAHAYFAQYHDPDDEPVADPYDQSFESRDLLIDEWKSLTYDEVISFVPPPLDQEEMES
Phosphatidylinositol 4-phosphate 3-kinase C2 domain-containing subunit beta (Homo sapiens), sequence (O00750 whole entry, the tested form may be a part): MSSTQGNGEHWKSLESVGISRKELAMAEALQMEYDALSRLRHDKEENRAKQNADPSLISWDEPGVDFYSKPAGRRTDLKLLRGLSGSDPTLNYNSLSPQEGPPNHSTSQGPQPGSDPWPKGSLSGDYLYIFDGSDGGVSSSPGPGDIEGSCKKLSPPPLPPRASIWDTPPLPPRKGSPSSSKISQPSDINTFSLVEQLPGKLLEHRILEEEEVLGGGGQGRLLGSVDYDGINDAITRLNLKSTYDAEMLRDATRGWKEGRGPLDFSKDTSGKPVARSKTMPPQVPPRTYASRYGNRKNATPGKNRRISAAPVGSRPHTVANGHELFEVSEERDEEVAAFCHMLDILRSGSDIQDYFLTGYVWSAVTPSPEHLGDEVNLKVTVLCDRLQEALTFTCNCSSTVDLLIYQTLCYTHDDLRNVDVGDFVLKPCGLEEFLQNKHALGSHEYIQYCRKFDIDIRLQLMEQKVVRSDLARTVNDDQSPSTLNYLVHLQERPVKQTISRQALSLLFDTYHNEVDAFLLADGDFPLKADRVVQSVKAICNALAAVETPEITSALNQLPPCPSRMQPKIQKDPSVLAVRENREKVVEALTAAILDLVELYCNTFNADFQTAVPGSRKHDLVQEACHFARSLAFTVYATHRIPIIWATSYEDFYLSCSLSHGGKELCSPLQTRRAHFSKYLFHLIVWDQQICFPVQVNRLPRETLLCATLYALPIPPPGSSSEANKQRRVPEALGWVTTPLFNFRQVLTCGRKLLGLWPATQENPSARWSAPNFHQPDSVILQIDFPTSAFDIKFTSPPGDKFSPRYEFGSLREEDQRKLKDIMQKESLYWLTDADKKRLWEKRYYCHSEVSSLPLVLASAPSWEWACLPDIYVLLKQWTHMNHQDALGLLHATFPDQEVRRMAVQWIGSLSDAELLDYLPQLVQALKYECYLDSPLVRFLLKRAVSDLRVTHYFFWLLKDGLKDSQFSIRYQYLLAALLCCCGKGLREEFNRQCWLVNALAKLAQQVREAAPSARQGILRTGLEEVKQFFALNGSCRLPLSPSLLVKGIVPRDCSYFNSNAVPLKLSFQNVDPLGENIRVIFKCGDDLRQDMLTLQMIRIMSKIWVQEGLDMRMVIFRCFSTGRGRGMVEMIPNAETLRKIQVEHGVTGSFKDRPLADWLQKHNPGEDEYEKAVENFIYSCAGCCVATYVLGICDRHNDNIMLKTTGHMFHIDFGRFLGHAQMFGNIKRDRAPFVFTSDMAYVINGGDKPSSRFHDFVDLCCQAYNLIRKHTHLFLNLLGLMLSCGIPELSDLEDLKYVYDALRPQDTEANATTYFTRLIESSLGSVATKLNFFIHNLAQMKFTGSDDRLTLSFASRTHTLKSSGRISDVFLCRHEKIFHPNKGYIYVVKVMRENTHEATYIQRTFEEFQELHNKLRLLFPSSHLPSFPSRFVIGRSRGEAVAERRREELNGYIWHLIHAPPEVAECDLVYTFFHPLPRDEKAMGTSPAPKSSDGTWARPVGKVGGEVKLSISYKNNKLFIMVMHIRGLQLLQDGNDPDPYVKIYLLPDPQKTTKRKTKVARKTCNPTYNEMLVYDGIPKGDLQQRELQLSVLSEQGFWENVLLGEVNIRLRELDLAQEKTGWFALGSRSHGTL
Serine/threonine-protein kinase PAK 5 (Homo sapiens), sequence (Q9P286 whole entry, looked up, the tested form may be a part): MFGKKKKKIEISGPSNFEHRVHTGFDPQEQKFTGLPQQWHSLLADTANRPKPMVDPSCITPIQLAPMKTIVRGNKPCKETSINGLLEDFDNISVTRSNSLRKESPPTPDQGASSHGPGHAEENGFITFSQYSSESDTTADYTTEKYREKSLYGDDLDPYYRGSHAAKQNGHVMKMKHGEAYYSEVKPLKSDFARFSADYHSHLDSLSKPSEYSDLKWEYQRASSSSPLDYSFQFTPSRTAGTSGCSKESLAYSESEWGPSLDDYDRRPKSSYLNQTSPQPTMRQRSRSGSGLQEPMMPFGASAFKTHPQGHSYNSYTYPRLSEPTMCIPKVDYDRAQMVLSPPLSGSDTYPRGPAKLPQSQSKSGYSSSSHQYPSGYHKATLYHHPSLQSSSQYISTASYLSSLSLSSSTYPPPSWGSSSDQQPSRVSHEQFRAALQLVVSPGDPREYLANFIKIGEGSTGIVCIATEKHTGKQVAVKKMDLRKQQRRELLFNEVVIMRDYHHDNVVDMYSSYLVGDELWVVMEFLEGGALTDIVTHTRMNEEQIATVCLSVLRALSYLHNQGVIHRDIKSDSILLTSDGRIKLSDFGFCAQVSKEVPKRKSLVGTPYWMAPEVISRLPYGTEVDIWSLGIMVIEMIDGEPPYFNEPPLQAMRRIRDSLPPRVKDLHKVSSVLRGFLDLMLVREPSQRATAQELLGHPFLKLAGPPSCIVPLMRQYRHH
Insulin receptor-related protein (Homo sapiens), sequence (P14616 27-742 limits assumed): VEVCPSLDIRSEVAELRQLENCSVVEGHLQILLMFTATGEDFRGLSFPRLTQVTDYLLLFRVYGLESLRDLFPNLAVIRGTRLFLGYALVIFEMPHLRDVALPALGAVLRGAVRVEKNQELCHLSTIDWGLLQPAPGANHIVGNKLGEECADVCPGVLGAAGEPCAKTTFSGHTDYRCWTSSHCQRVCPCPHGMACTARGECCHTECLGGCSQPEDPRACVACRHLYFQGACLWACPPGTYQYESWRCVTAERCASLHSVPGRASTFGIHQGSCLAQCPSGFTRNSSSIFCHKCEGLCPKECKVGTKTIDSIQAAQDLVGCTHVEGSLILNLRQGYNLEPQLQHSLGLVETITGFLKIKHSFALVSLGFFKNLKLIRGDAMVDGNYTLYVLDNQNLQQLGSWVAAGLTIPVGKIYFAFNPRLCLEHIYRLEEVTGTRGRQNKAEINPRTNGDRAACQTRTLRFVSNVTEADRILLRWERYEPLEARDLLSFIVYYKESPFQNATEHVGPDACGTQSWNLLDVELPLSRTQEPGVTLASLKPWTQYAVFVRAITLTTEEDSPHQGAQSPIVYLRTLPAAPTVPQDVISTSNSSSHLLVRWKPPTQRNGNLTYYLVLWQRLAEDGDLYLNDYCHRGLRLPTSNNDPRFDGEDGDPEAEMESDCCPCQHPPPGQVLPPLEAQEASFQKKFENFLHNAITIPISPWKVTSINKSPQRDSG
Insulin receptor-related protein (Homo sapiens), sequence (P14616 747-1297 limits assumed): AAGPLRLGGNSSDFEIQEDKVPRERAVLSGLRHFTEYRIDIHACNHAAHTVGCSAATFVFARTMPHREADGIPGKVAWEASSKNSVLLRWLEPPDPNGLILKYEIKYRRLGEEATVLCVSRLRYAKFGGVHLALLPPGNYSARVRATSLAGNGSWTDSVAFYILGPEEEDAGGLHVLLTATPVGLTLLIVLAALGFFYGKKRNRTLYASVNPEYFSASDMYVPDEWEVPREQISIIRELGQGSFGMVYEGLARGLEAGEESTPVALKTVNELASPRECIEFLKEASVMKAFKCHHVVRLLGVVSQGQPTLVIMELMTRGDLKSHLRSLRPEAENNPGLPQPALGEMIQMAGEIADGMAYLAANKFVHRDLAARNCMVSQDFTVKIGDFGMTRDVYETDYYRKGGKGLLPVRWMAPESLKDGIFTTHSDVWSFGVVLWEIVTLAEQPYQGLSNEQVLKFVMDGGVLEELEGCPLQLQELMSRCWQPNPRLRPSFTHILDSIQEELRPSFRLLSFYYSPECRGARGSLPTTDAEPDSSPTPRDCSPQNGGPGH
RAC-alpha serine/threonine-protein kinase (Homo sapiens), P31749 [S473D], sequence (P31749 whole entry S473D, the tested form may be a part): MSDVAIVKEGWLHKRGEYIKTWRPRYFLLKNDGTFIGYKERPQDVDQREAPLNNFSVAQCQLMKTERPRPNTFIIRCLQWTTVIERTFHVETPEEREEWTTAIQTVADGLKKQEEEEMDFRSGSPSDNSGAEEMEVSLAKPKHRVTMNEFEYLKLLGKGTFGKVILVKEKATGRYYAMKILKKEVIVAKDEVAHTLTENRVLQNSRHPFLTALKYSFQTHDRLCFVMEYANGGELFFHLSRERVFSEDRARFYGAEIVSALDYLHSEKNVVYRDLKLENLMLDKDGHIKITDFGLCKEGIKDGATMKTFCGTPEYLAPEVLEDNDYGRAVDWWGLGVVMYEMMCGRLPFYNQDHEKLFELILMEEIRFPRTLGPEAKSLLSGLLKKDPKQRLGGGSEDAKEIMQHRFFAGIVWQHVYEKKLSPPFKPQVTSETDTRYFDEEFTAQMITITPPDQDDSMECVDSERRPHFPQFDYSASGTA
Casein kinase II subunit alpha (Homo sapiens), sequence (P68400 whole entry, looked up, the tested form may be a part): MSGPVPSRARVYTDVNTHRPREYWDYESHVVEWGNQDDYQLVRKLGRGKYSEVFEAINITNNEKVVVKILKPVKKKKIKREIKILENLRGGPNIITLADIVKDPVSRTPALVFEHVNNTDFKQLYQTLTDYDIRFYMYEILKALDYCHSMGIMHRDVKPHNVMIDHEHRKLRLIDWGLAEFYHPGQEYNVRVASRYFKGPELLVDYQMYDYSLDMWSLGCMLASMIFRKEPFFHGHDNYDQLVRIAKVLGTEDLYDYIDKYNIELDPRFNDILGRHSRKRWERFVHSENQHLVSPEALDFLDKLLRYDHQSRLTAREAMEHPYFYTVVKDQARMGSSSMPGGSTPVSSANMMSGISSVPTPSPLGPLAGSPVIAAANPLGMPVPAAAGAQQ

## COc1ccc(-c2ccc3c(N4CCOCC4)nc(N4C[C@@H](C)O[C@@H](C)C4)nc3n2)cc1CO [Ku-0063794]
[1]
  Activity: 98%
[2]
  Activity: 104%
[3]
  Activity: 89%
[4]
  Activity: 101%
[5]
  Activity: 101%
[6]
  Activity: 74%
[7]
  Activity: 101%
[8]
  Activity: 75%
[9]
  Activity: 86%
[10]
  Activity: 71%
[11]
  Activity: 87%
[12]
  Activity: 126%
[13]
  growth inhibition (GI): Toxic
[14]
  inhibition: 100%
[15]
  inhibition: Dose-Dependent Effect
